# This is a sample that favours compounds with a hit; in the whole collection about 1% have one here.
# procasp7 counter: procaspase-7 activators, primary screen, counter-screen for procaspase-3 activator project, biochemical, absorbance, HTS, human; recombinant procaspase-7, Ac-DEVD-pNA absorbance 405 nm; D23A/D198A/D206A triple mutant, cannot self-cleave; scale: DMSO 0, 5 µM enzyme 100; 330,000 compounds, 0.093% hits; activation, % at 8.5 µM;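 active = percent activation above the screen-wide mean plus 3 SD, cut at about 25% in these data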
# Target sequence (P55210 whole entry D23A/D198A/D206A): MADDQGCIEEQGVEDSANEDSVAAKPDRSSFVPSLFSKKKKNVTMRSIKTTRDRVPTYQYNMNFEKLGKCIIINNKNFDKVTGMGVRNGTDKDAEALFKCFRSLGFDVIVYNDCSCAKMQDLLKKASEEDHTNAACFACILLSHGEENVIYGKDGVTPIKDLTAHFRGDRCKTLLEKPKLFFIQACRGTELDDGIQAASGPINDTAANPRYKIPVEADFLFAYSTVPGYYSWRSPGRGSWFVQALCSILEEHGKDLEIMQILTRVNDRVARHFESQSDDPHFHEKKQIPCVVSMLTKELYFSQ
#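 Detection: p-Nitroaniline absorbance at 405 nm, read at 0 and 120 min; system: Uncleavable procaspase-7 mutant enzyme; evaluation: % activation from two-timepoint absorbance difference, scaled to controls; times: 1 h enzyme–compound preincubation and 2 h substrate reaction, both 25 °C; buffer or medium: Zinc-free HEPES pH 7.4 with 300 mM NaCl, 0.01% Triton X-100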
# LYPLA2 counter: LYPLA2 inhibitors, primary screen, counter-screen for PME1 inhibitor project, biochemical, fluorescence polarization, FP-Rh probe ABPP; Acyl-protein thioesterase 2 (Homo sapiens), O95372; recombinant LYPLA2; inhibition, % at 5.9 µM; 320,000 compounds, 0.38% hits; AID 2177, 2009;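 active = inhibition above the screen-wide mean plus 3 SD, limit set per campaign, cut at about 26% in these data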;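 note: 0% = LYPLA2 with DMSO and 100% = wells lacking LYPLA2 enzyme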
# proCasp3 act: activators of human procaspase-3 D3A mutant, primary screen, biochemical, absorbance, PC-3 D3A mutant, single concentration. Caspase-3 (Homo sapiens), P42574. recombinant procaspase-3 D3A, Ac-DEVD-pNA absorbance 405 nm. activation, % at 8.5 µM. 330,000 compounds, 0.11% hits. AID 463141, 2010;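 active = activation above the mean of all tested compounds plus 3 SD, cut at about 21% in these data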;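 note: 0% = DMSO alone and 100% = DMSO wells spiked with extra 5 µM PC-3 D3A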
#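 Assay system: Autoprocessing-dead procaspase-3 D3A mutant enzyme; also added: Ac-DEVD-pNA; doses: one concentration, 8.5 µM nominal, 0.8% DMSO; times: 1 h compound preincubation, 2 h substrate hydrolysis at 25 °C; technique: 405 nm absorbance of p-nitroaniline, reads at 0 and 120 min; measure: % activation between DMSO and enzyme-spiked controls; repeats: single replicate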
# Fam108B counter: mouse Fam108B serine hydrolase inhibitors, primary screen, counter-screen for RBBP9 inhibitor project, biochemical, fluorescence polarization; recombinant Fam108B, FP-Rh probe fluorescence polarization; inhibition, % at 9.51 µM; 300,000 compounds, 0.33% hits;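 active = inhibition above the screen mean inhibition plus 3 SD, computed separately per campaign, cut at about 18% in these data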;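 note: inhibitors lower polarization as less probe binds the enzyme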
# LYPLA1 counter: LYPLA1 inhibitors, primary screen, counter-screen for PME1 inhibitor project, biochemical, fluorescence polarization, FP-Rh probe ABPP; Acyl-protein thioesterase 1 (Homo sapiens), O75608; inhibition, % at 5.9 µM; AID 2174, 2009; recombinant LYPLA1; 320,000 compounds, 0.16% hits;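 active = inhibition above the mean of all tested compounds plus 3 SD, set per campaign, cut at about 14% in these data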;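 note: inhibitors block serine hydrolase probe labeling of LYPLA1 so polarization falls; 0% = enzyme with DMSO and 100% = wells lacking LYPLA1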
# Target sequence (O75608 whole entry, looked up): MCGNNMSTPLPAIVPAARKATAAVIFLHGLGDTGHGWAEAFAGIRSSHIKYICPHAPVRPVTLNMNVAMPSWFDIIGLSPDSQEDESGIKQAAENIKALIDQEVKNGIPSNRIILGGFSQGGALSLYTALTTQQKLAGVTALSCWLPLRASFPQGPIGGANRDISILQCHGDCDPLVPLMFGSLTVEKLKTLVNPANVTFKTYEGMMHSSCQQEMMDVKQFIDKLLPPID
# PME-1 primary: PME-1 inhibitors via competitive probe labeling, primary screen, biochemical, fluorescence polarization, FP-Rh probe, HTS | inhibition, % at 5.9 µM | Protein phosphatase methylesterase 1 (Homo sapiens), Q9Y570 | 320,000 compounds, 0.53% hits | recombinant PME-1;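 active = inhibition above the campaign mean of all compounds plus 3 SD, cut at about 26% in these data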;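 note: competitive labeling of PME-1 active site by serine hydrolase directed probe; 0% = PME-1 with DMSO and 100% = wells lacking PME-1 enzyme; inhibitors block probe labeling so polarization falls and inhibition rises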
# LYPLA2 confirm: LYPLA2 inhibitors, retest, confirmation, counter-screen for PME1 inhibitor project, biochemical, fluorescence polarization, FP-Rh probe ABPP | shares compounds with LYPLA2 counter | inhibition, % at 5.9 µM | recombinant LYPLA2 | 1,100 compounds, 72% hits;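 active = mean inhibition across replicates above the hit cutoff set in the primary screen, cut at about 26% in these data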;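 note: blocked labeling of the enzyme by serine hydrolase FP-Rh probe lowers polarization; 0% = enzyme with DMSO and 100% = wells lacking LYPLA2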
# LYPLA2 ABPP: LYPLA2 inhibitors in proteome, late-stage follow-up, gel-based competitive ABPP, fluorescence, assay provider; shares compounds with LYPLA2 counter; rhLYPLA2 in mouse brain proteome, gel ABPP FP-Rh; inhibition, % at 20 µM; 150 compounds, 30% hits;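 active = inhibition of LYPLA2 enzyme probe labeling above about 50%, limit read from the data; inactive = inhibition below that limit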;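 note: loss of FP-Rh probe labeling of the LYPLA2 gel band measured as band density; 0% = DMSO only control band and 100% = blank gel background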
# An asterisk follows results filed as active; · = no result shown.
SMILES,procasp7 counter,LYPLA2 counter,proCasp3 act,Fam108B counter,LYPLA1 counter,PME-1 primary,LYPLA2 confirm,others
CCN1C(=O)CC(C(=O)Nc2ccc(F)cc2)SC1=Nc1cccc(OC)c1 (stereo not given),4,29*,-4,-5,2,-6,8,
COc1cc2[nH]c(C(=O)N3CCC(Cc4ccccc4)CC3)cc2c(OC)c1OC,3,33*,-1,4,-3,-6,20,
CC(=O)Nc1ccc(NC(=O)CSc2nc3ccccc3nc2N2CCCCC2)cc1,0,-3,-5,4,-5,-1,·,
O=C(COc1ccccc1[N+](=O)[O-])Nc1ccc(N2CCN(C(=O)c3cccs3)CC2)cc1,11,46*,3,4,10,7,48*,
Cc1ccc(S(=O)(=O)N2CCOCC2)cc1C(=O)NC(C)CCc1ccccc1 (stereo not given),-2,·,-2,·,·,·,·,
CC(C)(C)c1ccc(C(=O)N2CCC(C(=O)NCc3ccncc3)CC2)cc1,-11,34*,-7,2,-1,6,41*,
CCOC(=O)CSc1nnc(CSc2nc3sc4c(c3c(=O)[nH]2)CCC4)n1-c1ccccc1,10,57*,-2,10,6,0,51*,
CC(=O)c1ccc(S(=O)(=O)N2CCC(NC(=O)Nc3cccc(F)c3)CC2)cc1,7,37*,5,0,-3,-3,47*,
COc1ccc(S(=O)(=O)NCc2ccc(C(=O)N3CCc4ccccc4C3)cc2)cc1,10,48*,5,4,4,3,57*,LYPLA2 ABPP=28
O=C1NC(Cc2ccccc2)c2nc3ccc(Cl)cc3c(=O)n2-c2ccc(Cl)cc21 (stereo not given),-5,26*,-6,·,-5,-11,-11,
COc1ccc(C(=O)NC(=S)Nc2cccc3ncccc23)cc1[N+](=O)[O-],-6,48*,-3,2,6,-127,51*,LYPLA2 ABPP=38
COc1ccc(N2CCN(C(=O)c3ccc(CNS(=O)(=O)c4cccc(OC)c4)cc3)CC2)cc1,-7,31*,5,1,0,6,16,
CCCn1c(=O)cc(N)n(-c2ccc(OC(F)(F)F)cc2)c1=O,-8,3,-6,0,-3,-13,·,
COc1cccc(S(=O)(=O)NCc2ccc(C(=O)N3CCN(c4ccccc4OC)CC3)cc2)c1,-2,58*,6,-2,0,-4,70*,LYPLA2 ABPP=34
COc1ccc(N2CCN(C(=O)c3cccc(Br)c3)CC2)c([N+](=O)[O-])c1,-6,15,1,-6,2,6,·,
COc1ccc(NC2=NCCC(=O)N2Cc2cccs2)cc1,-1,27*,-2,4,2,2,21,
O=C(Nc1ccc(Cl)cc1)Nc1ccc(N2CCOCC2)cc1,10,12,4,0,2,11,·,
O=[N+]([O-])c1cc([N+](=O)[O-])c(Oc2cc(Cl)cc(Cl)c2)cc1NN1CCCCC1,-2,-2,2,-5,-4,-1,·,
COc1ccc(CNC(=O)C/C(C)=N/NC(=O)COc2ccc(Br)cc2)cc1,-2,-3,-6,0,-4,-4,·,
O=CC1=C(c2ccccc2)Oc2ccccc2O1,1,-4,8,0,-5,4,·,
Cc1c(CCCN)c2ccccc2n1Cc1ccccc1,7,5,-1,2,-1,-2,·,
CCCCc1cc(=O)oc2cc(C)cc(OCC(=O)N3C[C@H]4C[C@@H](C3)c3cccc(=O)n3C4)c12,-4,8,4,7,2,1,·,
Clc1cccc(C2Nc3cccc4cccc(c34)N2)c1Cl,-10,0,-7,9,-1,-5,·,
O=C(Nc1ccc(N2CCN(C(=O)c3ccco3)CC2)cc1)c1ccc([N+](=O)[O-])cc1Cl,-2,40*,7,4,3,3,38*,
O=C(N/N=C/c1c[nH]c2ccccc12)c1ccccc1,4,7,-3,0,3,2,·,
SMILES,procasp7 counter,LYPLA2 counter,proCasp3 act,Fam108B counter,LYPLA1 counter,PME-1 primary,LYPLA2 confirm,others
COc1ccc2sc(-c3ccc(SC)cc3)c(C#CC(C)(C)O)c2c1,-5,-13,-1,·,-10,-9,·,
O=C(CCl)N(CCc1ccccc1)CCc1ccccc1,10,-5,14,1,-1,-1,·,
Cn1c(-c2ccccc2)cnc1NCc1cc2c(cc1[N+](=O)[O-])OCO2,-5,29*,-8,2,-1,7,41*,
CCCn1c(C)cc(C(=O)COc2ccc(C)nc2[N+](=O)[O-])c1C,-15,30*,-12,4,-4,0,21,
Cc1ccccc1OCCC(=O)Nc1cc(S(=O)(=O)N2CCOCC2)ccc1OC(C)C,-5,6,5,-2,1,0,·,
COC(=O)c1cccc(S(=O)(=O)N2CCC(NC(=O)Nc3cccc(F)c3)CC2)c1,4,-2,-1,2,-5,0,·,
Cc1ccc(OCC(=O)N2CCC3(CC2)CC(=O)c2ccccc2O3)cc1,12,6,2,-3,4,3,·,
CC(Oc1ccc(Cl)cc1)C(=O)N(C)CC(=O)Nc1ccc(N2CCOCC2)cc1 (stereo not given),2,0,-4,-1,3,0,·,
Cc1cc(F)ccc1NCc1cc2c(cc1[N+](=O)[O-])OCO2,-2,27*,5,6,3,3,8,
CCOC(=O)C1=C(C)NC(=O)NC1c1ccc(NC(C)=O)cc1 (stereo not given),8,10,1,-2,3,1,·,

# From PubChem
